This note sets out measurements from ChEMBL document CHEMBL1144917, “Synthetic, nondegradable diadenosine polyphosphates and diinosine polyphosphates: their effects on insulin-secreting cells and cultured vascular smooth muscle cells” (J Med Chem, 2003).

For assay [1], the system named is INS1. The experiment in a line: Percent of compound radioactivity ([3H]-Ap4A Degradation), in presence of added Ap(s)pCHClpp(s)A, in the incubation medium of INS-1 cell membranes. The assay is classed as functional, cell-based. The method, boiled down:
(§1)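 Membranes from half-confluent INS-1 cells incubated 10 min at 37 °C in KRH buffer with 5.6 mM glucose, 0.31 μM [3H]Ap4A, with or without 30 μM unlabeled nucleotide. Medium aliquot mixed with unlabeled standards, TLC on silica gel in dioxane/conc. ammonia/water (6:1:4) for 2 h. UV-located spots cut out and scintillation counted. Reported as percent of radioactivity per species; mean ± SE of two experiments.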

The species named for assay [2] is Rattus norvegicus. The experiment in a line: Percent of compound radioactivity ([3H]-Ap4A Degradation), in presence of added Ap(s)pCHClpp(s)A, in heparinized rat plasma. The format is functional. More on the design: concentration or dose not given beside the values. The method, boiled down: (§2)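 Heparinized rat plasma (40 μL) incubated 15 min with 10 nM [3H]Ap4A plus 3 μL saline or 3 μL of a 1 mM analogue solution. Products resolved by TLC on silica gel in dioxane/conc. ammonia/water (6:1:4) alongside unlabeled standards, and spots scintillation counted. Reported as percent of radioactivity per species; mean ± SE of two experiments.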

Assay [3] is filed under the species Rattus norvegicus. In words: Percent of compound radioactivity ([3H]-Ap4A Degradation), in presence of added Ap(s)pCH2pp(s)A, in heparinized rat plasma. More on the design: concentration or dose not given beside the values. The assay is classed as functional. The method, boiled down:
as §2

The species entered for assay [4] is Rattus norvegicus. In words: Percent of compound radioactivity ([3H]-Ap4A Degradation) in heparinized rat plasma (saline). The assay is classed as functional. The method, boiled down:
as §2

The test system of assay [5] is INS1. In words: Percent of compound radioactivity ([3H]-Ap4A Degradation), determined in the incubation medium of INS-1 cell membranes. The assay is classed as functional, cell-based. On the set-up: concentration or dose not given beside the values. The method, boiled down:
as §1

In assay [6] the test system is INS1. The experiment in a line: Percent of compound radioactivity ([3H]-Ap4A Degradation), in presence of added Ap4A, in the incubation medium of INS-1 cell membranes. The format is functional, cell-based. On the set-up: concentration or dose not given beside the values. The method, boiled down:
as §1

Assay [7] concerns INS1. The experiment in a line: Percent of compound radioactivity ([3H]-Ap4A Degradation), in presence of added Ap(s)pCH2pp(s)A, in the incubation medium of INS-1 cell membranes. The assay is classed as functional, cell-based. The method, boiled down:
as §1

Consider `Nc1ncnc2c1ncn2[C@@H]1O[C@H](COP(=O)(O)OP(=O)(O)O)[C@@H](O)[C@H]1O`, for which the Radioactivity with INS1 [1] was found to be 8.8%; in the assay listed under Rattus norvegicus [2], 30.6%; in the assay listed under Rattus norvegicus [3] it was 27.4%; in the assay listed under Rattus norvegicus [4] it was 22.3%; in the assay on INS1 [5], 11.3%; in the assay on INS1 [6], 7.8%. In addition, in the assay with INS1 [7], the Radioactivity was found to be 9.3%.

On to `Nc1ncnc2c1ncn2[C@@H]1O[C@H](COP(=O)(O)OP(=O)(O)OP(=O)(O)OP(=O)(O)OC[C@H]2O[C@@H](n3cnc4c(N)ncnc43)[C@H](O)[C@@H]2O)[C@@H](O)[C@H]1O`, for which the Radioactivity in the assay on INS1 [1] was determined as 61.3%; in the assay filed under Rattus norvegicus [2], 26.5%; in the assay filed under Rattus norvegicus [3] it was 31.6%; in the assay listed under Rattus norvegicus [4], 21.5%; in the assay with INS1 [5], 52.4%; with INS1 [6], 70%. Further, the Radioactivity in the assay with INS1 [7] was found to be 54.9%.

With `Nc1ncnc2c1ncn2[C@@H]1O[C@H](COP(=O)(O)O)[C@@H](O)[C@H]1O`, the Radioactivity in the assay listed under Rattus norvegicus [2] was 2.31%; in the assay filed under Rattus norvegicus [3], 1.98%; in the assay listed under Rattus norvegicus [4] it was 2.4%; with INS1 [5] it was 5.3%; in the assay with INS1 [6], 0.8%.

Turning to `Nc1ncnc2c1ncn2[C@@H]1O[C@H](COP(=O)(O)OP(=O)(O)OP(=O)(O)O)[C@@H](O)[C@H]1O`, the Radioactivity in the assay listed under Rattus norvegicus [2] is 40.5%; in the assay listed under Rattus norvegicus [3], 37.6%; in the assay filed under Rattus norvegicus [4], 42.1%; with INS1 [5], 8.4%; with INS1 [6] it was 4%; in the assay with INS1 [7] it was 8.2%.

On to `Nc1ncnc2c1ncn2[C@@H]1O[C@H](CO)[C@@H](O)[C@H]1O`, for which the Radioactivity in the assay on INS1 [1] was 14.3%; in the assay listed under Rattus norvegicus [2] it was under 1%; in the assay filed under Rattus norvegicus [3], under 1%; in the assay listed under Rattus norvegicus [4], under 1%; in the assay with INS1 [5] it was 22.4%; in the assay with INS1 [6] it was 15.1%. Also, the Radioactivity in the assay on INS1 [7] came to 19.4%.
